The text below walks through data of ChEMBL document CHEMBL4043202, “Synthesis, pH dependent, plasma and enzymatic stability of bergenin prodrugs for potential use against rheumatoid arthritis” (Bioorg Med Chem, 2017).

One data set deals with Interleukin-6 (Homo sapiens, UniProt P05231). Description: Inhibition of IL6 (unknown origin).
Data set [1] is described as follows: Solubility in pH 5.0 buffer. The format is physicochemical.
Data set [2] in a line: Stability in pH 4.0 phosphate buffer assessed as compound remaining level at […] incubated for 24 hrs at 37 degC by HPLC method. Particulars: for remaining at 24 h: pH 4.0 phosphate buffer, pH 4, read-out: Stability. The format is physicochemical.
The nature of data set [3]: Distribution coefficient, log D of the compound in PBS/n-octanol at pH 7.4 at 25 degC by HPLC method. It is filed as physicochemical. Put shortly:
(§1)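 Miniaturised shake-flask method: water/n-octanol for log P and PBS pH 7.4/n-octanol for log D, at 25 °C. Tubes were shaken overnight at 500 rpm and centrifuged at 16000 RCF for 20 min to separate the phases. Compound in each phase was quantified by reversed-phase C18 HPLC with the column at 37 °C. Run in triplicate.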

The nature of data set [4]: Partition coefficient, log P of the compound. It is filed as physicochemical. Particulars: octanol/water. Summed up: as §1
Data set [5] can be described thus: Solubility in water. It is filed as physicochemical.
The nature of data set [6]: Stability in pH 6.8 SIF assessed as compound remaining level at 120 mg/mL incubated for 24 hrs at 37 degC by HPLC method. Put shortly: (§2)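 SGF (pH 1.2) and SIF (pH 6.8) were prepared per USP 2000. Compound was incubated at 37 °C and sampled at 0 and 24 h. Samples were quenched with ice-cold acetonitrile and centrifuged. Prodrug and bergenin were measured by compound-specific isocratic RP-C8 HPLC-UV. Each analysis in triplicate.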

A short description of data set [7]: Partition coefficient, log P of the compound in water/n-octanol at pH 7.4 at 25 degC by HPLC method. It is filed as physicochemical. Put shortly:
as §1

A further data set concerns the target Tumor necrosis factor (Homo sapiens, UniProt P01375). As to the kind of experiment: Inhibition of TNFalpha (unknown origin).
Data set [8] can be described thus: Stability in pH 1.2 SGF assessed as compound remaining level at 120 mg/mL incubated for 24 hrs at 37 degC by HPLC method. Put shortly: as §2
Data set [9] in a line: Solubility in pH 3.0 buffer. It is filed as physicochemical.
A short description of data set [10]: Solubility in pH 1.0 buffer. The format is physicochemical.
Data set [11] is described as follows: Partition coefficient, log P of the compound in water/n-octanol at 25 degC by HPLC method. Particulars: pH 7.4.

≈ marks a conversion by molar mass, not a printed value. Bounds are passed on as bounds.

Sequence of Interleukin-6 (P05231 whole entry): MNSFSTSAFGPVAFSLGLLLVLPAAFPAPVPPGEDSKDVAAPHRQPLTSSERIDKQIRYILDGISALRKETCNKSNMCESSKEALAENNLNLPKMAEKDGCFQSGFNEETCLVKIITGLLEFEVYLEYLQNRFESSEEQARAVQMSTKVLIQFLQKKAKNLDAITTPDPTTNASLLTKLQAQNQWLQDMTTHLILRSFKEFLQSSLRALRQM
Sequence of Tumor necrosis factor (P01375 whole entry): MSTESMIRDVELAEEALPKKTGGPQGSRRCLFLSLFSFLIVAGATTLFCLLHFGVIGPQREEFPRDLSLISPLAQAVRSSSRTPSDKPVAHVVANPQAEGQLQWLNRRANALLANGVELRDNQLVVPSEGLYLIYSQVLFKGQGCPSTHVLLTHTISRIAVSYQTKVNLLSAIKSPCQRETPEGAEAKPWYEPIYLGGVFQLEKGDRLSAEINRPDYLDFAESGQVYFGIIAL

For `COc1c(O)cc2c(c1O)[C@@H]1O[C@H](CO)[C@@H](O)[C@H](O)[C@H]1OC2=O` [BERGENIN], the IC50 came out at 0.208 µM against Interleukin-6 and 12.5 µM against Tumor necrosis factor. For the same compound, the solubility in [1] was 1220 µg/mL (≈ 3.72 mM); in [5], above 1000 µg/mL; in data set [9], 1080 µg/mL (≈ 3.29 mM); in data set [10], 1290 µg/mL (≈ 3.93 mM). For the same compound, the remaining at 24 h in data set [2] was 102%. The log distribution coefficient (logD) in [3] is -0.947. Besides, the lipophilicity (logP) was -1.06 in [4] and -0.555 in [7]. In addition, the Stability worked out at 101% in [6] and 111% in data set [8].

As to `COc1c(OC(C)=O)cc2c(c1OC(C)=O)[C@@H]1O[C@H](COC(C)=O)[C@@H](OC(C)=O)[C@H](O)[C@H]1OC2=O`, the Stability in data set [2] (buffer, pH 4, 24 h) amounted to 122.03%; in data set [6] it was 41.8%; in data set [8], 92.3%. In data set [3], this compound displayed a pH-dependent lipophilicity (logD) of 0.429. This compound also returned a logP in [7] of 1.181.

As for `COc1c(OC(=O)c2c(Cl)cc(Cl)cc2Cl)cc2c(c1O)[C@@H]1O[C@H](COC(=O)c3c(Cl)cc(Cl)cc3Cl)[C@@H](O)[C@H](O)[C@H]1OC2=O`, the remaining at 24 h in data set [2] stood at 76%. The logD in data set [3] was 3.89. Moreover, the figures for the Stability in [6] and in data set [8] were 87.5% and 86.5%, respectively. Besides, the logP in data set [7] amounted to 3.693.

`CCCCOc1cc2c(c(OCCCC)c1OC)[C@@H]1O[C@H](CO)[C@@H](O)[C@H](O)[C@H]1OC2=O` displayed a logP in [11] of 2.495. This compound also displayed a logD in data set [3] of 2.83.

As for `COc1c(OC(C)=O)cc2c(c1O)[C@@H]1O[C@H](COC(C)=O)[C@@H](O)[C@H](O)[C@H]1OC2=O`, the pH-dependent lipophilicity (logD) in [3] was -1.06. Moreover, in [7], the logP is reported as -0.494.

For the compound `COc1c(OC(=O)c2c(F)cccc2F)cc2c(c1O)[C@@H]1O[C@H](COC(=O)c3c(F)cccc3F)[C@@H](O)[C@H](O)[C@H]1OC2=O`, the logD in data set [3] is 1.86. Further, the logP in data set [7] is recorded as 1.801.

The compound `COc1c(OC(=O)c2ccccc2)cc2c(c1OC(=O)c1ccccc1)[C@@H]1O[C@H](COC(=O)c3ccccc3)[C@@H](O)[C@H](O)[C@H]1OC2=O` displayed a logD in [3] of 1.77. In addition, the logP in data set [7] turned out to be 2.553.

Turning to `COc1c(OC(=O)c2ccc(C(C)(C)C)cc2)cc2c(c1OC(=O)c1ccc(C(C)(C)C)cc1)[C@@H]1O[C@H](COC(=O)c3ccc(C(C)(C)C)cc3)[C@@H](OC(=O)c3ccc(C(C)(C)C)cc3)[C@H](OC(=O)c3ccc(C(C)(C)C)cc3)[C@H]1OC2=O`, the remaining at 24 h in data set [2] was 104%. The compound further returned a logD in [3] of 0.162. The figures for the Stability in data set [6] and in [8] were 86.1% and 109%, respectively. The compound further yielded a lipophilicity (logP) in [7] of 0.771.

In [3], `CCCOc1cc2c(c(OCCC)c1OC)[C@@H]1O[C@H](CO)[C@@H](O)[C@H](O)[C@H]1OC2=O` showed a log distribution coefficient (logD) of 1.51. In [7], this compound came in with a logP of 1.655.

In turn, `COc1c(O)cc2c(c1O)[C@@H]1O[C@H](COC(=O)c3ccc([N+](=O)[O-])cc3)[C@@H](O)[C@H](O)[C@H]1OC2=O` showed a log distribution coefficient (logD) in data set [3] of 1.53. Further, in [7], the logP turned out to be 1.563.

`CCCCCC(=O)OC[C@H]1O[C@H]2c3c(cc(OC(=O)CCCCC)c(OC)c3OC(=O)CCCCC)C(=O)O[C@@H]2[C@@H](OC(=O)CCCCC)[C@@H]1OC(=O)CCCCC` displayed a log distribution coefficient (logD) in data set [3] of 6.06. Besides, in data set [7], the logP turned out to be 5.967.

In the case of `COc1c(OC(=O)CC(C)C)cc2c(c1OC(=O)CC(C)C)[C@@H]1O[C@H](COC(=O)CC(C)C)[C@@H](OC(=O)CC(C)C)[C@H](OC(=O)CC(C)C)[C@H]1OC2=O`, the logD in data set [3] was 6.45. This compound also returned a logP in data set [7] of 6.358.

`COc1c(OCc2ccccc2)cc2c(c1OCc1ccccc1)[C@@H]1O[C@H](CO)[C@@H](O)[C@H](O)[C@H]1OC2=O`: the remaining at 24 h in data set [2] was 52.4%. This compound returned a logP in data set [11] of 1.965. This compound also yielded a log distribution coefficient (logD) in data set [3] of 1.98. Besides, the Stability came to 90.5% in [6] and 68.8% in data set [8].

As for `COc1c(OC(C)=O)cc2c(c1OC(C)=O)[C@@H]1O[C@H](COC(C)=O)[C@@H](OC(C)=O)[C@H](OC(C)=O)[C@H]1OC2=O` [BERGENIN PENTAACETATE], in [2], the remaining at 24 h is 119%. The same compound displayed a logD in data set [3] of 0.516. Also, the results for the Stability in data set [6] and in data set [8] were 100% and 99.1%, respectively. The compound further came in with a log partition coefficient (logP) in data set [7] of 1.155.

As to `COc1c(OC(=O)c2ccc([N+](=O)[O-])cc2)cc2c(c1O)[C@@H]1O[C@H](COC(=O)c3ccc([N+](=O)[O-])cc3)[C@@H](O)[C@H](O)[C@H]1OC2=O`, the remaining at 24 h in data set [2] came out at 45%. This compound came in with a pH-dependent lipophilicity (logD) in data set [3] of 2.65. Besides, the Stability in data set [6] turned out to be 59.5%; in data set [8] it was 91.6%. Also, the logP in [7] was determined as 2.508.

In data set [3], `CCCCCCCC(=O)OC[C@H]1O[C@H]2c3c(cc(OC(=O)CCCCCCC)c(OC)c3OC(=O)CCCCCCC)C(=O)O[C@@H]2[C@@H](OC(=O)CCCCCCC)[C@@H]1OC(=O)CCCCCCC` registered a logD of 6.11. The compound further returned a logP in data set [7] of 6.011.

`Nc1ncn([C@@H]2O[C@H](CO)[C@@H](O)[C@H]2O)c(=O)n1` [AZACITIDINE] gave a log partition coefficient (logP) in [4] of -3.1. In [5], the concentration in solution (solubility) came to 89000 µg/mL (≈ 364 mM).

Regarding `COc1c(OC(=O)c2ccc(C(C)(C)C)cc2)cc2c(c1OC(=O)c1ccc(C(C)(C)C)cc1)[C@@H]1O[C@H](COC(=O)c3ccc(C(C)(C)C)cc3)[C@@H](O)[C@H](O)[C@H]1OC2=O`, the remaining at 24 h in data set [2] worked out at 95%. The log distribution coefficient (logD) in data set [3] came to 0.552. The Stability was 93.5% in data set [6] and 106% in [8]. Also, the logP in data set [7] turned out to be 0.599.

The compound `COc1c(OC(=O)c2ccccc2C)cc2c(c1OC(=O)c1ccccc1C)[C@@H]1O[C@H](COC(=O)c3ccccc3C)[C@@H](OC(=O)c3ccccc3C)[C@H](O)[C@H]1OC2=O` yielded a logD in [3] of 1.61. In data set [7], this compound had a logP of 1.751.

Usually IC50 stands for the concentration needed to halve the response being measured. As a reminder, the solubility is how much of the substance goes into solution per volume. Lower therefore signals little dissolved substance. Broadly, the logD is the decadic logarithm of the distribution of all forms, ionised or not, between an organic phase and buffer at a given pH. Low values mean lower lipophilicity, high ones higher lipophilicity. For orientation: logP means the decadic logarithm of the partition coefficient of the neutral form, usually between octanol and water. Lower therefore signals lower lipophilicity.
